A word on the IC50: it is the concentration needed to halve the response being measured. Higher therefore signals a need for much substance. The term half-life denotes how long it takes for the measured level to halve. As usually defined, the Cmax is the maximum level reached in the sampled fluid or tissue.

Each structure is given as a SMILES string.

This is an account of results in ChEMBL document CHEMBL3585325, “Discovery of (1R,2S)-2-{[(2,4-Dimethylpyrimidin-5-yl)oxy]methyl}-2-(3-fluorophenyl)-N-(5-fluoropyridin-2-yl)cyclopropanecarboxamide (E2006): A Potent and Efficacious Oral Orexin Receptor Antagonist” (J Med Chem, 2015).

In one data set the target is T1, Cytochrome P450 2C8 (Homo sapiens, UniProt P10632).
T1 sequence (P10632 whole entry): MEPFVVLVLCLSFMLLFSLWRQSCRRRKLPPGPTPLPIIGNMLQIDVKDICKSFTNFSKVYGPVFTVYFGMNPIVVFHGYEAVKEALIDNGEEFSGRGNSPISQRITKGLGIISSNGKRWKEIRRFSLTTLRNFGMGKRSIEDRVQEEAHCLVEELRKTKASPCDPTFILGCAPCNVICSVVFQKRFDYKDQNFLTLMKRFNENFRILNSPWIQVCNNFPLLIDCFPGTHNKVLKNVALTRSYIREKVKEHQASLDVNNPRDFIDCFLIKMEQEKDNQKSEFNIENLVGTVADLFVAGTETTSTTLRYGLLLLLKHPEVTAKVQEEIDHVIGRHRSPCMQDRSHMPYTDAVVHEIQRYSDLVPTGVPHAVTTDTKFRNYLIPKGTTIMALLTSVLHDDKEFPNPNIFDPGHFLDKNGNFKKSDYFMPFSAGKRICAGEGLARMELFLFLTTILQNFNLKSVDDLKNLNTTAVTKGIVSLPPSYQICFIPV
The experiment in a line: Inhibition of CYP2C8 in human liver microsomes using rosiglitazone as susbtrate incubated for 30 mins prior to substrate addition for 10 mins by LC-MS/MS analysis. In kind it is ADME. Background: Liver microsomes are vesicles of endoplasmic reticulum, rich in cytochrome P450 enzymes.

Data set [1] in a line: Drug uptake in C57BL/6NCrlCrlj mouse CSF at 10 mg/kg, po administered as single dose measured after 1 hr by LC-MS/MS analysis. The note with it: read-out: Drug uptake. In kind it is ADME, organism-based, Cerebrospinal fluid. The gist of the method: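 Male C57BL/6NCrlCrlj mice given a single 10 mg/kg oral dose as a suspension in 0.5% aqueous methylcellulose. At 1 or 3 h, under pentobarbital anesthesia, CSF was taken from the cisterna magna and then blood from the abdominal aorta (spun to plasma). Samples were acetonitrile-precipitated with deuterated internal standard and run by LC-MS/MS. Values are mean with SEM.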

Data set [2] can be described thus: Half life in C57BL/6NCrlCrlj mouse at 1 mg/kg, iv by LC-MS/MS analysis. In kind it is ADME, organism-based. The note with it: in vivo. Summed up:
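Male C57BL/6NCrlCrlj mice dosed intravenously at 1 mg/kg in 10% DMSO in water. Blood was taken from the tail vein at set time points and spun to plasma. Concentrations were measured by LC-MS/MS (MRM, positive mode) against a 1/x²-weighted standard curve with internal standard. Parameters came from noncompartmental analysis.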

The nature of data set [3]: Cmax in C57BL/6NCrlCrlj mouse at 10 mg/kg, po by LC-MS/MS analysis. The settings on record: in vivo. In kind it is ADME, organism-based. The arrangement: dose 10 mg/kg, route oral. The gist of the method:
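Male C57BL/6NCrlCrlj mice dosed orally at 10 mg/kg in 10% Cremophor EL, 5% DMSO in saline. Tail-vein blood was taken at set time points and spun to plasma. Quantified by LC-MS/MS (MRM, positive mode) with internal standard and a 1/x²-weighted calibration. Parameters came from noncompartmental analysis.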

At Cytochrome P450 2C8, `Cc1ncc(OC[C@@]2(c3cccc(F)c3)C[C@H]2C(=O)Nc2ccc(F)cn2)c(C)n1` [LEMBOREXANT] displayed an IC50 of more than 20 µM. Moreover, in data set [1], the concentration at 1 h amounted to 32.8 nM. This molecule also gave a half-life in data set [2] of 2.16 h. In addition, the Cmax in data set [3] was 488 ng/mL.
